Compound activity from PubChem BioAssay.
CCR6 antagonist = CCR6 receptor antagonists, primary screen, cell-based, CHO-K1, luminescence, beta-arrestin, uHTS; C-C chemokine receptor type 6 (Homo sapiens), P51684; CHO-K1 CCR6 PathHunter beta-arrestin, CCL20-stimulated; inhibition, % at 20 µM; 340,000 tested, 0.49% active; AID 493098, 2011;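 active means compounds whose inhibition of the agonist-driven luminescence signal at 20 µM reaches about 50%, limit read from the data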;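 further: cells stimulated with CCL20 at 14 nM final; plate controls were DMSO with CCL20 for no effect and DMSO without agonist for full effect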
EBI2 block = EBI2 receptor antagonists, beta-arrestin recruitment, primary screen, cell-based, luminescence, 7a,25-OHC stimulation, uHTS; G-protein coupled receptor 183 (Homo sapiens), P32249; 7a,25-OHC stimulated; inhibition, % at 5 µM; 360,000 tested, 0.81% active; AID 651636, 2012; in the data active means inhibition above about 38%;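 further: enzyme fragment complementation signal reports receptor beta-arrestin coupling in cells; 0% = agonist plus DMSO wells and 100% = wells without agonist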
Target sequence (P32249 whole entry, looked up, the tested form may be a part): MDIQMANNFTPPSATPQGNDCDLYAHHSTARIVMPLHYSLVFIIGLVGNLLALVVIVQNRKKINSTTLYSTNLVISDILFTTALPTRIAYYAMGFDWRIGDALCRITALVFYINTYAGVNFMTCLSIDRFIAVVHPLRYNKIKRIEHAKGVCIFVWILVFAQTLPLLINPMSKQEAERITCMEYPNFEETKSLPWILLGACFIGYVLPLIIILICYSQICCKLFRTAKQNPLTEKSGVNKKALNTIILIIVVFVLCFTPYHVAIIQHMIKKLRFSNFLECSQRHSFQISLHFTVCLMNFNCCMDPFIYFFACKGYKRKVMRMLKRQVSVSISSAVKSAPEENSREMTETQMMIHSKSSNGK
APJ agonist = agonists of human apelin receptor APJ, primary screen, CHO-K1 cells, PathHunter beta-arrestin, luminescence | activation, % at 20 µM | P35414 | 330,000 tested, 0.11% active | AID 2520, 2010 | 0% DMSO wells, 100% apelin;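 active means activation more than six SD over the plate average, tested at 20 µM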;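 further: 0% = DMSO alone and 100% = apelin-13 at 10 nM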
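Incubation: overnight seeding, 90 min compound at 25 °C, 1 h detection; test system: PathHunter CHO-K1 APJ (AGTRL-1) beta-arrestin reporter cells; amount: 1000 cells/well; doses: one dose, 20 µM compound, 1% DMSO; measured by: beta-gal luminescence; measure: agonist-driven arrestin binding to APJ; benchmarks: negative DMSO alone, positive Apelin-13 at 10 nM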
APJ antag = antagonists of human apelin receptor APJ, primary screen, CHO-K1 cells, beta-arrestin complementation, luminescence. inhibition, % at 20 µM. 330,000 tested, 0.32% active. AID 2521, 2010;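 active means inhibition above about 40% at 20 µM, limit read from the data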;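 further: cells challenged with 10 nM apelin-13 agonist together with compound; plate controls were apelin-13 plus DMSO wells for no effect and DMSO wells lacking apelin-13 for full effect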
CXCR6 inh = CXCR6 receptor inhibitors, primary screen, cell-based, beta-arrestin, luminescence, CHO-K1 PathHunter, 1536-well | inhibition, % at 20 µM | 360,000 tested, 0.36% active | AID 602244, 2012; in the data active means inhibition above about 34%, passing the limit was not always enough;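 further: antagonist mode with CXCL16 agonist at 10 nM final; 0% = 10 nM CXCL16 with DMSO and 100% = unstimulated wells without agonist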
APJ antag conf = APJ antagonists blocking beta-arrestin recruitment, confirmation, cell-based, luminescence, single concentration, uHTS hits; shares compounds with APJ antag; antagonist mode; inhibition, % at 20 µM; 950 tested, 66% active; AID 2766, 2010; in the data active means inhibition above about 50%
CXCR6 antag conf = CXCR6 receptor antagonists, confirmation, cell-based, single concentration, beta-arrestin, luminescence | CHO-K1 CXCR6 PathHunter beta-arrestin | shares compounds with CXCR6 inh | inhibition, % at 20 µM | 700 tested, 65% active;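 active means mean inhibition over four retests above 40%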;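 further: receptor stimulated with 10 nM CXCL16 agonist; beta-galactosidase fragment complementation upon beta-arrestin recruitment to receptor; plate controls were CXCL16 plus DMSO for no effect and DMSO without CXCL16 for full effect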
* = called active by the depositor. The list is not random: actives were taken first. Their share in the collection is about 1.5%.

What do the screens show for `O=[N+]([O-])c1ccc(N=Nc2ncc[nH]2)cc1`?
CCR6 antagonist: 67.8*; EBI2 block: 31.3; APJ agonist: -8.2; APJ antag: 41.1*; CXCR6 inh: 51.6*; APJ antag conf: 88.4*

How did CC(=O)NS(=O)(=O)c1ccc(Nc2ccc([N+](=O)[O-])c3nonc23)cc1 do in these assays?
CCR6 antagonist: 55.0*; EBI2 block: 13.5; APJ agonist: -8.1; APJ antag: 44.9*; CXCR6 inh: 50.6*; APJ antag conf: 101.2*; CXCR6 antag conf: 47.2*

What do the screens show for `COc1ccc(CNC(=O)/C=C/c2ccc(OCCCF)cc2)cc1OC`?
CCR6 antagonist: 5.8; EBI2 block: -2.4; APJ agonist: 3.0; APJ antag: -3.7; CXCR6 inh: 6.4

Results for CCN(CC)CCn1c2c(c(SCC(=O)Nc3ccccc3Cl)nc1=O)CCC2 ?
CCR6 antagonist: 7.3; EBI2 block: 2.3; APJ agonist: -4.7; APJ antag: -7.6; CXCR6 inh: -8.2

Results for O=C(NC1CC(=O)N(c2ccccc2)C1)C1CC1 (configuration not stated) ?
CCR6 antagonist: 6.3; EBI2 block: 3.2; APJ agonist: 1.2; APJ antag: 20.6; CXCR6 inh: -12.2

Results for CC(=NO)C1CCC2C3CCC4=CC(=NO)CCC4(C)C3C(O)CC12C (configuration not stated) ?
CCR6 antagonist: 57.4*; EBI2 block: 4.8; CXCR6 inh: 44.2*; CXCR6 antag conf: 57.0*

Results for Cc1ccc(-c2csc(N3C(=N)SCC3=O)n2)cc1 ?
CCR6 antagonist: 39.2; APJ agonist: -5.5; APJ antag: 12.2

Results for CCCSc1cc(NCCOC(=O)CCC)c([N+](=O)[O-])c2nonc12 ?
CCR6 antagonist: 83.6*; EBI2 block: -5.1; APJ agonist: -4.1; APJ antag: 41.6*; CXCR6 inh: 62.0*; APJ antag conf: 74.6*; CXCR6 antag conf: 71.9*

What do the screens show for `CC(C)c1ccc(O)c(NC(=S)NC(=O)c2cccnc2)c1`?
CCR6 antagonist: 69.4*; EBI2 block: 21.8; APJ agonist: -9.8; APJ antag: 58.6*; CXCR6 inh: 59.5*; APJ antag conf: 83.7*; CXCR6 antag conf: 67.4*

How did N#Cc1cc2cc3c(cc2nc1NCCNC(=S)NCCCN1CCOCC1)OCO3 do in these assays?
CCR6 antagonist: -0.6; EBI2 block: -15.0; APJ agonist: -2.0; APJ antag: -11.7; CXCR6 inh: -7.3

Results for O=C(C1=C(O)C(=O)N(CCN2CCOCC2)C1c1cccs1)c1cc2ccccc2o1 (configuration not stated) ?
CCR6 antagonist: 22.9; EBI2 block: 7.1; APJ agonist: -6.8; APJ antag: 55.6*; CXCR6 inh: 10.8; APJ antag conf: 27.8

Results for CCOc1cc(/C=C2\CN(CC)C/C(=C\c3ccc(O)c(OCC)c3)C2=O)ccc1O ?
CCR6 antagonist: 46.2; EBI2 block: -3.4; APJ agonist: -9.4; APJ antag: 48.5*; CXCR6 inh: 23.8; APJ antag conf: 101.2*

How did COc1cc(/C=C2/C(=O)NN(c3ccc(Cl)cc3)C2=O)cc(OC)c1O do in these assays?
CCR6 antagonist: 42.0; EBI2 block: 8.4; APJ agonist: -7.7; APJ antag: 40.8*; CXCR6 inh: 33.8; APJ antag conf: 46.4

What do the screens show for `COC(=O)[C@@]12C[C@@H](CC(=O)NCCCN3CCCC3=O)C(=O)N(Cc3ccco3)C1=CCC(C)(C)C2`?
EBI2 block: 6.2

Results for CCOc1ccc(N=C2NC(=O)S/C2=C\c2ccc(N(C)C)cc2)cc1 ?
CCR6 antagonist: 43.6; EBI2 block: 17.0; APJ agonist: -5.2; APJ antag: 43.0*; CXCR6 inh: 11.8; APJ antag conf: 60.5*
